Test results: ChEMBL document CHEMBL4680118, “Cerpegin-derived furo[3,4-c]pyridine-3,4(1H,5H)-diones enhance cellular response to interferons by de novo pyrimidine biosynthesis inhibition” (Eur J Med Chem, 2020)
Active and inactive are the calls of the source. The rule behind the calls is not given here.

What was measured:
Format in all cases: cell-based
[1] = target: T1, Dihydroorotate dehydrogenase (quinone), mitochondrial (Homo sapiens, UniProt Q02127); test: Inhibition of DHODH in human HEK293 cells transfected with ISRE-luciferase reporter gene assessed as increase in 60 IU/ml IFN-alpha stimulated IFITM3 mRNA expression at 80 uM measured after 16 hrs by RT-qPCR analysis relative to control
Summary of the method: (§1)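 HEK-293 ISRE-Luc cells (DMEM, 10% FCS, 37°C, 5% CO2) were given increasing IFN-α doses together with DMSO or compound at 80 μM, then harvested at 16 h. RNA was extracted from 2×10^5 cells with DNase treatment. Transcripts were run by qPCR for 35 cycles and normalized to RPL13A and to unstimulated controls by 2^-ΔΔCT. Values are fold change versus DMSO; three independent experiments; two-way ANOVA with Bonferroni.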

[2] = target: T1, Dihydroorotate dehydrogenase (quinone), mitochondrial; test: Inhibition of DHODH in human HEK293 cells transfected with ISRE-luciferase reporter gene assessed as increase in 60 IU/ml IFN-alpha stimulated IFIT5 mRNA expression at 80 uM measured after 16 hrs by RT-qPCR analysis relative to control; summary of the method: as §1
[3] = target: T1, Dihydroorotate dehydrogenase (quinone), mitochondrial; test: Inhibition of DHODH in HEK293 cells assessed as reduction in number of viable cells at 6 to 193 uM measured upto 72 hrs by Celltiter-Glo assay; details: dose 6-193 µM, time hrs <=72
Summary of the method: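 HEK-293 ISRE-Luc cells in DMEM with 10% FCS at 37°C, 5% CO2, treated with compound or DMSO; viable cells quantified by ATP content (CellTiter-Glo luminescence) after 24, 48 and 72 h. Expressed as percent of untreated cells at t = 0 h; means ± SD of two independent experiments.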

[4] = target: T1, Dihydroorotate dehydrogenase (quinone), mitochondrial; test: Inhibition of DHODH in human HEK-293 cells transfected with ISRE-luciferase reporter gene assessed as increase in 150 IU/ml IFN-alpha mediated cellular response at 80 uM in presence of PF477736 CHK1 inhibitor measured after 24 hrs by luciferase reporter gene assay; details: HEK293
Summary of the method: (§2)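 ISRE-Luc HEK-293 cells given IFN-α (150 IU/ml) alone or with test compound (80 µM), with or without the MRE11 inhibitor mirin, ATR inhibitor AZD6738, CHK1 inhibitor PF477736 or P300/CBP inhibitor C636. Firefly luciferase read 24 h later, normalized to IFN-α alone. Means ± SD of at least three independent experiments.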

[5] = target: T1, Dihydroorotate dehydrogenase (quinone), mitochondrial; test: Inhibition of DHODH in human HEK293 cells transfected with ISRE-luciferase reporter gene assessed as increase in 60 IU/ml IFN-alpha stimulated […] mRNA expression at 80 uM measured after 16 hrs by RT-qPCR analysis relative to control
Summary of the method: (§3)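 ISRE-Luc HEK cells co-treated with increasing IFN-α concentrations and DMSO or compound (80 µM) for 16 h. Total RNA extracted from 2×10^5 cells with DNase step; qPCR 35 cycles. CT values normalized to RPL13A and unstimulated controls (2^-ΔΔCT), expressed as fold change versus DMSO alone. Three independent experiments; two-way ANOVA with Bonferroni.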

[6] = target: T1, Dihydroorotate dehydrogenase (quinone), mitochondrial; test: Inhibition of DHODH in human HEK293 cells transfected with ISRE-luciferase reporter gene assessed as increase in 125 IU/ml IFN-alpha stimulated PKR mRNA expression at 80 uM measured after 16 hrs by RT-qPCR analysis relative to control; summary of the method: as §3
[7] = target: T1, Dihydroorotate dehydrogenase (quinone), mitochondrial; test: Inhibition of DHODH in human HEK293 cells transfected with ISRE-luciferase reporter gene assessed as increase in 30 IU/ml IFN-alpha stimulated IFIT1 mRNA expression at 80 uM measured after 16 hrs by RT-qPCR analysis relative to control; summary of the method: as §3
[8] = target: T1, Dihydroorotate dehydrogenase (quinone), mitochondrial; test: Inhibition of DHODH in human HEK293 cells transfected with ISRE-luciferase reporter gene assessed as increase in 250 IU/ml IFN-alpha stimulated IFIT5 mRNA expression at 80 uM measured after 16 hrs by RT-qPCR analysis relative to control; summary of the method: as §3
[9] = target: T1, Dihydroorotate dehydrogenase (quinone), mitochondrial; test: Inhibition of DHODH in human HEK-293 cells transfected with ISRE-luciferase reporter gene assessed as increase in 150 IU/ml IFN-alpha mediated cellular response at 80 uM in presence of mirin measured after 24 hrs by luciferase reporter gene assay; details: HEK293; summary of the method: as §2
[10] = target: T1, Dihydroorotate dehydrogenase (quinone), mitochondrial; test: Inhibition of DHODH in human HEK293 cells transfected with ISRE-luciferase reporter gene assessed as increase in 250 IU/ml IFN-alpha stimulated PKR mRNA expression at 80 uM measured after 16 hrs by RT-qPCR analysis relative to control; summary of the method: as §3
[11] = target: T1, Dihydroorotate dehydrogenase (quinone), mitochondrial; test: Inhibition of DHODH in human HEK293 cells transfected with ISRE-luciferase reporter gene assessed as increase in 125 IU/ml IFN-alpha stimulated MX2 mRNA expression at 80 uM measured after 16 hrs by RT-qPCR analysis relative to control; summary of the method: as §3
[12] = target: T1, Dihydroorotate dehydrogenase (quinone), mitochondrial; test: Inhibition of DHODH in human HEK293 cells transfected with ISRE-luciferase reporter gene assessed as increase in 60 IU/ml IFN-alpha stimulated PML mRNA expression at 80 uM measured after 16 hrs by RT-qPCR analysis relative to control; summary of the method: as §1
[13] = target: T1, Dihydroorotate dehydrogenase (quinone), mitochondrial; test: Inhibition of DHODH in human HEK-293 cells transfected with ISRE-luciferase reporter gene assessed as increase in IFN-alpha mediated cellular response at 80 uM in presence of uridine measured after 24 hrs by luciferase reporter gene assay; details: HEK293
Summary of the method: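 ISRE-Luc HEK-293 cells exposed to increasing IFN-α concentrations with DMSO or compound (80 µM), supplemented with uridine (125 µM) or with 3 mM orotate or DHO. Reporter luciferase read after 24 h, normalized to DMSO + IFN-α 250 IU/ml. Means ± SD of three independent experiments; two-way ANOVA.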

[14] = target: T1, Dihydroorotate dehydrogenase (quinone), mitochondrial; test: Inhibition of DHODH in human HEK293 cells transfected with ISRE-luciferase reporter gene assessed as increase in INFgamma-stimulated cellular response at 80 uM measured after 24 hrs by luciferase reporter gene assay
Summary of the method: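 ISRE-Luc HEK-293 cells were treated with DMSO or compound at 80 μM, with or without recombinant IFN-γ at 150 IU/ml. Firefly luciferase was read 24 h later with Bright-Glo or Britelite, 0.1 s luminescence. Signal was normalized to DMSO + IFN-γ. Values are means ± SD of three independent experiments; two-tailed t-test.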

[15] = target: T1, Dihydroorotate dehydrogenase (quinone), mitochondrial; test: Inhibition of DHODH in human HEK293 cells transfected with ISRE-luciferase reporter gene assessed as increase in 250 IU/ml IFN-alpha stimulated […] mRNA expression at 80 uM measured after 16 hrs by RT-qPCR analysis relative to control; summary of the method: as §3
[16] = target: T1, Dihydroorotate dehydrogenase (quinone), mitochondrial; test: Inhibition of DHODH in human HEK293 cells transfected with ISRE-luciferase reporter gene assessed as increase in 30 IU/ml IFN-alpha stimulated IFIT3 mRNA expression at 80 uM measured after 16 hrs by RT-qPCR analysis relative to control; summary of the method: as §3
[17] = target: T1, Dihydroorotate dehydrogenase (quinone), mitochondrial; test: Inhibition of DHODH in human HEK293 cells transfected with ISRE-luciferase reporter gene assessed as increase in 250 IU/ml IFN-alpha stimulated MX2 mRNA expression at 80 uM measured after 16 hrs by RT-qPCR analysis relative to control; summary of the method: as §3

T1 sequence (Q02127 whole entry): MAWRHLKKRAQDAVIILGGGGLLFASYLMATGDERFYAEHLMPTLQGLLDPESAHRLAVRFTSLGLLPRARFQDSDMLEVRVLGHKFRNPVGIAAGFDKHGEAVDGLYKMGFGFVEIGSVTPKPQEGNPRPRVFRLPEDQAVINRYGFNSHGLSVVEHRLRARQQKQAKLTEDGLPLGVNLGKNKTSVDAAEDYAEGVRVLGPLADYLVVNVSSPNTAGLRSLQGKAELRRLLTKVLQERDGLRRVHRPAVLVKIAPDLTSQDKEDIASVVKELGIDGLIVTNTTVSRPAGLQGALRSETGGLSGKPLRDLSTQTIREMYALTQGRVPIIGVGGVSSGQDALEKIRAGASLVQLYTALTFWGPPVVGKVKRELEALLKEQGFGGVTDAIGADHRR

fold change (FC) [1]: 12
fold change (FC) [2]: 3
Activity [4]: inactive
fold change (FC) [5]: 83
fold change (FC) [6]: 3
fold change (FC) [7]: 51
fold change (FC) [8]: 5
Activity [9]: inactive
fold change (FC) [10]: 4
fold change (FC) [11]: 20
fold change (FC) [12]: 4
Activity [13]: inactive
Activity [14]: Active
fold change (FC) [15]: 143
fold change (FC) [16]: 39
fold change (FC) [17]: 28
SMILES: O=C1OC2(CCCCC2)c2ccn(C3CC3)c(=O)c21
inhibition [3]: Active
